In ChEMBL document CHEMBL3259773, “Indirubin core structure of glycogen synthase kinase-3 inhibitors as novel chemotype for intervention with 5-lipoxygenase” (J Med Chem, 2014):
Activity calls are given as the source filed them. The calls are words filed in the database; no cut-off is given here.

Assays:
[1] = molecular target: T1, Polyunsaturated fatty acid 5-lipoxygenase (Homo sapiens) (UniProt P09917); assay: Inhibition of human recombinant 5-LO assessed as product formation at 3 uM by cell-free assay relative to control; values are per cent of control
T1 sequence (whole entry): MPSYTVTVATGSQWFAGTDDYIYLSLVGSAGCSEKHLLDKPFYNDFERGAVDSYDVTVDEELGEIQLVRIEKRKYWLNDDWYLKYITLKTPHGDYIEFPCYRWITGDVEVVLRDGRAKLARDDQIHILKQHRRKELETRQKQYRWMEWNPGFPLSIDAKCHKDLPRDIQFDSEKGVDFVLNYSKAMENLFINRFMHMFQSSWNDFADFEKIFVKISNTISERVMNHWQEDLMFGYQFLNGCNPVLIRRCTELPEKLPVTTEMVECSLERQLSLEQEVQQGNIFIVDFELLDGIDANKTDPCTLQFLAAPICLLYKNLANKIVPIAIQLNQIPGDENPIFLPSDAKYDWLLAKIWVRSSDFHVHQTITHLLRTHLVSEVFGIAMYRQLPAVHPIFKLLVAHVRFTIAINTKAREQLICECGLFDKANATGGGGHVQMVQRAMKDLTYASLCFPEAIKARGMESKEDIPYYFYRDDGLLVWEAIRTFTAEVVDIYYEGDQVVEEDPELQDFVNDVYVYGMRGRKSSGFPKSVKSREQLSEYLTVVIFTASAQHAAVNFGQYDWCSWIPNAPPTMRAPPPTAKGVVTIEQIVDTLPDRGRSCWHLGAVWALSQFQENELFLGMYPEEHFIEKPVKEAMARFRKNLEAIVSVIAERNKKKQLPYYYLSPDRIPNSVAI

[2] = molecular target: T1, Polyunsaturated fatty acid 5-lipoxygenase (Homo sapiens); assay: Inhibition of 5-LO in human neutrophils assessed as product formation at 3 uM by cell-intact assay relative to control in presence of 2.5 uM A23187 ionophore; values are per cent of control
[3] = molecular target: T2, Polyunsaturated fatty acid 5-lipoxygenase (Homo sapiens, UniProt P09917); assay: Inhibition of 5-LO in human neutrophils assessed as product formation by cell-intact assay relative to control in presence of 20 uM A23187/AA ionophore
T2 sequence (P09917 whole entry): T1 sequence (whole entry)
In short: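 Intact human neutrophils, 5 × 10^6 cells/mL, stimulated with 2.5 μM A23187 plus 20 μM exogenous AA. 5-LO products quantified by HPLC or UPLC–MS/MS relative to vehicle control. IC50 from sigmoidal variable-slope fit, means ± SE, n = 3.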

[4] = molecular target: T2, Polyunsaturated fatty acid 5-lipoxygenase; assay: Inhibition of 5-LO in human neutrophils assessed as product formation by cell-intact assay relative to control in presence of 2.5 uM A23187 ionophore
In short: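 Intact human neutrophils, 5 × 10^6 cells/mL, stimulated with 2.5 μM A23187. 5-LO products analysed by HPLC or UPLC–MS/MS and expressed relative to DMSO vehicle control. Means ± SE, n = 3 or 4; IC50 from sigmoidal variable-slope fit.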

[5] = molecular target: T2, Polyunsaturated fatty acid 5-lipoxygenase; assay: Inhibition of human recombinant 5-LO assessed as product formation by cell-free assay relative to control
In short: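 Partially purified human recombinant 5-LO (ATP-agarose eluate, 0.5–2 μg) in PBS-EDTA with 1 mM ATP. Preincubated with vehicle or compound 10 min at 4 °C, prewarmed 30 s at 37 °C, then started with 2 mM CaCl2 and 20 μM AA. Products analysed by HPLC. Means ± SE, n = 3 or 4; IC50 by sigmoidal variable-slope fit.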

[6] = molecular target: T3, Prostaglandin G/H synthase 1 (Ovis aries) (UniProt P05979); assay: Inhibition of ovine COX1 using arachidonic acid at 10 uM after 5 mins by HPLC analysis
T3 sequence (whole entry): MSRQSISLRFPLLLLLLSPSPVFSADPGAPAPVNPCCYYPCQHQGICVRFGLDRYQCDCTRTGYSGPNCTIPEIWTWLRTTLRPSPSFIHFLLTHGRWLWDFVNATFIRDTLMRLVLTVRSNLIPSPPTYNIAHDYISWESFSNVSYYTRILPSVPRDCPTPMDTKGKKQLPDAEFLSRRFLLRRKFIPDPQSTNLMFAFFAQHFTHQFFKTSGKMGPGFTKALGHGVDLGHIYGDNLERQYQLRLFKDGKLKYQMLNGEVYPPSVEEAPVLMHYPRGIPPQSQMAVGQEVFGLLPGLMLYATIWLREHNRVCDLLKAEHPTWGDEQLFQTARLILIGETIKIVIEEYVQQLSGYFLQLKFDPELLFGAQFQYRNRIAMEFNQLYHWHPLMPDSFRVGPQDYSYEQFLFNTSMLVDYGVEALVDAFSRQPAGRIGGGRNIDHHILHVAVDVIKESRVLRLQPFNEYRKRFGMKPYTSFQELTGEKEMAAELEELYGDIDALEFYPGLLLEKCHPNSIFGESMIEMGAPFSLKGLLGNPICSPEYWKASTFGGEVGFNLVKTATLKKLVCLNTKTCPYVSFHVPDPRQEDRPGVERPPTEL
In short: (§1)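 Enzyme (ovine COX-1) or A549 microsomal preparation (human mPGES-1) given compound or reference inhibitor 10 min before reaction start. Activity expressed as % of 0.1% DMSO vehicle control, read-outs 12-HHT (COX-1) and PGE2 (mPGES-1). Means ± SE, n = 3.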

[7] = molecular target: T4, Prostaglandin E synthase (Homo sapiens) (UniProt O14684); assay: Inhibition of human mPGES1 from human A549 cells assessed as PGE2 at 10 uM after 15 mins by HPLC; assay type: cell-based
T4 sequence (whole entry): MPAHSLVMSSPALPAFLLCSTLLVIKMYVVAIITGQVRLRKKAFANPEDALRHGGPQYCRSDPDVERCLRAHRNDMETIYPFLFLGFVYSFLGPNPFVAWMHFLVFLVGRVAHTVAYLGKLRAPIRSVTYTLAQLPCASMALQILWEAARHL
In short: as §1

[8] = molecular target: T1, Polyunsaturated fatty acid 5-lipoxygenase (Homo sapiens); assay: Binding affinity to human recombinant 5-LO ATP-bindng site using ATP-agaarose column in S40 fraction of Escherichia coli
In short: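 E. coli S40 fraction (40,000 × g supernatant) bound to ATP-agarose for 10 min at 4 °C. Pellets washed 3× with PBS-1 mM EDTA, then exposed to vehicle (0.1% DMSO) or compound for 30 min at 4 °C. Eluates and pellet-bound 5-LO resolved by SDS-PAGE and Western blot. Representative of three experiments.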

SH-SY5Y = assay: Anticancer activity against human SH-SY5Y cells assessed as reduction in cell viability; assay type: functional, cell-based
[9] = Inhibition of pig brain GSK3 using YRRAAVPPSPSLSRHSSPHQSpEDEEE substrate by cell-free assay; set-up: species or system Sus scrofa

Row | SMILES | residual activity [1] [%] | residual activity [2] [%] | further results
1 | COc1ccc2c(c1)c(CC(=O)O)c(C)n2C(=O)c1ccc(Cl)cc1 |  |  | inhibition [6]: Active
2 | O=C1Nc2cc(Br)ccc2/C1=C1/Nc2ccccc2/C1=N\OCC(O)CO (configuration not stated) | 58 | 77.7 | 
3 | CN1CCN(CCO/N=C2/C(=C3/C(=O)Nc4cc(Br)ccc43)Nc3ccccc32)CC1 | 82.1 | 91.1 | 
4 | CC(C)c1ccc2c(c1)c(SC(C)(C)C)c(CC(C)(C)C(=O)O)n2Cc1ccc(Cl)cc1 |  |  | inhibition [7]: Active
5 | O=C1Nc2c(Br)cccc2/C1=C1/Nc2cc(C(=O)O)ccc2C1=O | 80 | 105 | 
6 | O=Nc1c(-c2c(O)[nH]c3ccccc23)[nH]c2cc(Br)ccc12 | 43.9 | 111 | 
7 | O=C1Nc2cc(Br)ccc2/C1=C1/Nc2ccccc2/C1=N\OCCN1CCNCC1 | 76.2 | 64.7 | 
8 | O=C1Nc2cc(Br)ccc2/C1=C1/Nc2ccccc2/C1=N\OCCN1CCN(CCO)CC1 | 89.3 | 119 | 
9 | O=C1Nc2cc(Br)ccc2/C1=C1/Nc2ccccc2/C1=N\OCCN1CCOCC1 | 60.3 | 62.7 | 
10 | CC(c1cc2ccccc2s1)N(O)C(N)=O (configuration not stated) |  | 37.9 | 
11 | O=C1Nc2cc(Br)ccc2/C1=C1/Nc2ccccc2/C1=N\OCCN1CCCC1 | 75.1 | 127 | 
12 | O=C1Nc2c(Br)cccc2/C1=C1/Nc2ccc(/C=N/O)cc2C1=O | 80 | 95.1 | 
13 | CN(CCO/N=C1/C(=C2/C(=O)Nc3cc(Br)ccc32)Nc2ccccc21)CC(O)CO (configuration not stated) | 71.5 | 87 | 
14 | O=Nc1c(-c2c(O)[nH]c3ccccc23)[nH]c2ccccc12 [INDIRUBIN-3-MONOXIME] | 78.4 | 92.2 | IC50 [3]: 8.2 µM; IC50 [4]: 11.1 µM; IC50 [5]: 15 µM; IC50 [9]: 0.022 µM

The next lines start with results.

Row | residual activity [1] [%] | residual activity [2] [%] | SMILES | further results
15 | 85.4 | 110 | O=C1Nc2c(Br)cccc2/C1=C1/Nc2ccccc2C1=O | 
16 | 88.3 | 81.5 | O=C1Nc2cc(Br)ccc2/C1=C1/Nc2ccccc2/C1=N\OCCO | 
17 | 58.1 | 50.4 | O=C1Nc2c(F)cccc2/C1=C1/Nc2ccccc2/C1=N\O | IC50 [3]: 3.3 µM; IC50 [4]: 5 µM; IC50 [5]: 3.7 µM
18 | 79.2 | 112 | CC(=O)O/N=C1/C(=C2/C(=O)Nc3c(Br)cccc32)Nc2ccccc21 | 
19 | 72.8 | 99.1 | COC(=O)c1ccc2c(c1)C(=N\O)/C(=C1/C(=O)Nc3c(Br)cccc31)N2 | 
20 | 77.1 | 123 | O=C1Nc2c(Br)cccc2/C1=C1/Nc2cc(C(=O)O)ccc2/C1=N\O | 
21 | 62.3 | 51.1 | O=C1Nc2ccc(Br)cc2/C1=C1/Nc2ccccc2/C1=N\O [INDIRUBIN 2] | IC50 [3]: 3.3 µM; IC50 [4]: 2.6 µM; IC50 [5]: 5.6 µM
22 | 97.7 | 122 | CN1C(=O)/C(=C2\Nc3ccccc3\C2=N/O)c2cccc(Br)c21 | Activity [8]: inactive
23 | 68.9 | 43 | O=C1Nc2c(Br)cccc2/C1=C1/Nc2ccccc2/C1=N\O | IC50 [3]: 3.6 µM; IC50 [4]: 1.7 µM; IC50 [5]: 5.8 µM; EC50 (SH-SY5Y): 8 µM
24 | 68 | 92.6 | O=C1Nc2c(cccc2C(F)(F)F)/C1=C1/Nc2ccccc2/C1=N\O | 
25 | 65.8 | 67.4 | O=C1Nc2c(Cl)cccc2/C1=C1/Nc2ccccc2/C1=N\O | IC50 [3]: 3.1 µM; IC50 [4]: 4.9 µM; IC50 [5]: 4.9 µM
26 | 82.9 | 120 | CO/N=C1/C(=C2/C(=O)Nc3c(Br)cccc32)Nc2ccccc21 | 
